# Screening data deposited in PubChem BioAssay by several laboratories.
# OXTR potentiate: human OXTR potentiators, primary screen, fluorescence, CHO-OTR cells, Fluo-8 calcium | Oxytocin receptor (Homo sapiens), P30559 | activation, % at 3 µM | Fluo-8 calcium fluorescence, potentiator mode; 0% = oxytocin EC15, 100% = EC100 | 0.061% of 320,000 active;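 active = activation above that plate's cutoff, the mean activation of tested compounds plus 3 SD, cut at about 6.6% in these data, passing the limit was not always enough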
# Target sequence (P30559 whole entry, looked up): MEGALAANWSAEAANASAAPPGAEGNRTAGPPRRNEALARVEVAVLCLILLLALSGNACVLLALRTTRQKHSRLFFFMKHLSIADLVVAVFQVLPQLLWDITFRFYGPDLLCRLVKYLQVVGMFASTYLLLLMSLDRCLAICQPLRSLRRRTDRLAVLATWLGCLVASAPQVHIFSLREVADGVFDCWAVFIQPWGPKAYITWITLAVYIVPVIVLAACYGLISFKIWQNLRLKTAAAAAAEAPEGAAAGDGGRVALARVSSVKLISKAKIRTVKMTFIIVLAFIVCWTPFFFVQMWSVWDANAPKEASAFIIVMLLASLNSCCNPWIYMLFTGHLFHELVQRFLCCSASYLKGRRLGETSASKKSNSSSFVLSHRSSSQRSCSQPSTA
#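 Material: human OTR in CHO cells. Compound: 3.0 µM, one dose. Timing: compound 6 min at room temperature before oxytocin, 100 s read. Evaluation: % activation of max/min ratio relative to oxytocin controls. Replication: single well per compound, singlicate. Signal: Fluo-8 calcium dye fluorescence.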
# TRPML3 agonist: human TRPML3 channel agonists, primary screen, cell-based, HEK293 TRPML3-YFP, Fluo-8 calcium fluorescence, 3 µM; Mucolipin-3 (Homo sapiens), Q8TDD5; 0.29% of 220,000 active; activation, % at 3 µM; 100% = the carbachol control signal;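 active = activation above its plate's cutoff, the mean activation of the plate's test wells plus 3 SD, cut at about 12% in these data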
#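 Test system: TRPML3-YFP stable HEK293 cells. Doses: single point at 3 µM. Incubation: dye loading 1 h 37 °C then 30 min ambient, 125 s read. Signal: Fluo-8 calcium dye fluorescence, ex 470-495, em 515-575 nm. Measure: percent activation from peak-to-basal fluorescence ratio, scaled between DMSO and carbachol.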
# zfTRPN1 agonist: zebrafish TRPN1 channel agonists, primary screen, cell-based, HEK293, calcium fluorescence | transient receptor potential cation channel N1 (TRPN1/NompC), Danio rerio | HEK293 zebrafish TRPN1-YFP, Fluo-8 calcium fluorescence; 100% = response to 87 µM carbachol | activation, % at 3 µM | 0.18% of 220,000 active | AID 1424, 2008;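 active = activation above its plate's cutoff, the mean activation of test wells on that plate plus 3 SD, cut at about 19% in these data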
#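 Material – zebrafish TRPN1-YFP in HEK293 cells · Doses – 3 µM single point · Schedule – dye 1 h 37 °C plus 30 min RT · Signal – Fluo-8 calcium fluorescence, excitation 470-495 nm, emission 515-575 nm · Read-out – % activation versus carbachol response · Control set – carbachol high, DMSO low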
# CRFR2-BP ag: agonists of CRF-BP/CRF-R2 complex, primary screen, cell-based, HEK293, calcium dye fluorescence, uHTS. 0.46% of 350,000 active. AID 588473, 2011. calcium dye fluorescence (FLIPR); percent of saturating CRF peptide response. activation, % at 13.2 µM. CRF-binding protein / CRF receptor 2 complex (human);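 active = activation of at least 50%, plus an integration ratio under a set limit after plate pattern correction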
# OXTR ag: human OXTR agonists, primary screen, fluorescence, CHO-OTR cells, Fluo-8 calcium; Fluo-8 calcium fluorescence; normalized: DMSO 0%, oxytocin 100%; activation, % at 3 µM; 0.32% of 320,000 active; Oxytocin receptor (Homo sapiens), P30559; AID 2435, 2010;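 active = activation above the mean of all tested compounds plus 3 SD, cutoff set per screening run, cut at about 20% in these data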;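 note: peak over basal fluorescence ratio from a 100 s FLIPR kinetic read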
# V1R ag counter: agonists of human V1a receptor, primary screen, counter-screen for OXTR agonist project, fluorescence, CHO-V1R cells; Vasopressin V1a receptor (Homo sapiens), P37288; Fluo-8 calcium fluorescence, agonist mode; 0% DMSO, 100% 3 nM vasopressin; activation, % at 3 µM; 0.25% of 320,000 active; AID 2797, 2010;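 active = activation above the mean activation of all tested compounds plus 3 SD, per screening run, cut at about 20% in these data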;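 note: signal is peak over basal fluorescence ratio across a 100 second FLIPR read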
# Numbers stand for hits; n = inactive; x = not tested or not shown. Hits are enriched below; roughly 0.85% of the tested compounds scored in any of these assays.
SMILES,OXTR potentiate,TRPML3 agonist,zfTRPN1 agonist,CRFR2-BP ag,OXTR ag,V1R ag counter
Cc1cc(C)nc(Nc2cccc(Cl)c2)n1,x,x,x,n,x,x
COc1ccc(CN(C2CCCCC2C)S(=O)(=O)c2ccc(S(=O)(=O)N(C)C)cc2)cc1OC (configuration not stated),n,145,39,148,n,n
CCOc1ccc(-c2nn(-c3ccccc3)cc2/C=C2\SC(=S)N(C3CCS(=O)(=O)C3)C2=O)cc1 (configuration not stated),n,n,n,115,n,n
COc1ccc2oc(C(=O)OCC(=O)NCc3ccccc3OC)c(C)c2c1,n,x,x,n,n,n
CC(NC(=O)Nc1cccc(Cl)c1)C(c1cccs1)N1CCCC1 (configuration not stated),n,n,n,n,n,n
Cc1cc(C)c(NC(=O)C2CCCO2)c(C)c1NC(=O)C1CCCO1 (configuration not stated),n,x,x,n,n,n
Cc1nn(C)c(Cl)c1C(N)=O,n,n,n,n,n,n
CCOC(=O)C1=C(COC(=O)[C@@H](NC(=O)c2cccc(C)c2)C(C)C)NC(=O)NC1C (some centres not stated),n,x,x,n,n,n
O=c1c2cc(C(F)(F)F)ccc2sn1-c1ccccc1,x,x,x,61,x,x
COc1ccc(-n2c(O)c(/C=C3\C=Nc4ccccc43)c(=O)[nH]c2=O)cc1,x,x,x,76,x,x
CC(C)C[C@H]1CN=C(Nc2ccccc2)N1CCc1cccc(F)c1,n,x,x,125,51,73
Cc1ccc2nc(/C(C#N)=C/c3ccc(-c4ccccc4C(=O)O)o3)[nH]c2c1,n,x,x,65.3,39.5,26.8
Cc1cc(NC(=O)COC(=O)[C@@H](NS(=O)(=O)c2ccccc2)C(C)C)no1,n,n,n,n,n,n
Cc1ccc(NCc2nnc(SCC(=O)c3ccc4c(c3)OCCO4)o2)c(C)c1,n,n,n,n,n,n
Cc1ccccc1NC(=O)CN1C(=O)N/C(=C\c2ccc(N3CCOCC3)c(F)c2)C1=O,9.9,n,n,n,n,n
Cc1cccc(NC(=O)/C(C#N)=C/c2ccc[nH]2)c1C,x,x,x,n,x,x
COC(=O)c1cc(NC(=O)c2ccccc2)c(=O)oc1/C=C/Nc1ccc(Oc2ccccc2)cc1,x,n,n,138,x,x
CN(C)c1ccc(/C=C/c2cc[n+]([O-])cc2)cc1,n,12,n,x,n,n
O=C(COC(=O)c1ccccc1)Nc1ncc([N+](=O)[O-])s1,n,x,x,n,n,n
Cc1ccc(C2c3c(C)nn(-c4ccc([N+](=O)[O-])cc4)c3N=C3C(=O)Nc4ccccc4N32)cc1 (configuration not stated),n,33,26,x,n,n
COC(=O)c1ccc2cn[nH]c2c1,x,x,x,n,x,x
CN(C)c1ccc(/C=C2\N=C(c3ccc(Cl)c([N+](=O)[O-])c3)NC2=O)cc1,n,n,n,62,n,n
Cc1ccc(/C=C2\CCC3=C2OC(N)=C(C#N)C3c2ccc(C)cc2)cc1 (configuration not stated),n,n,n,253,23,43
COc1ccc(NC(=O)C(Cl)=C(Cl)Cl)cn1,x,n,n,n,x,x
CSCCC(NC(=O)c1ccccc1)C(=O)N/N=C(\C)Cc1ccccc1 (configuration not stated),x,x,x,n,x,x
